Source: PubChem BioAssay (The Scripps Research Institute Molecular Screening Center)
Shown are actives, neighbours in structure and some others; about 0.58% of the full set was active somewhere.
OXTR agonist = human OXTR agonists, primary screen, fluorescence, CHO-OTR cells, Fluo-8 calcium; Fluo-8 calcium fluorescence; normalized: DMSO 0%, oxytocin 100%; activation, % at 3 µM; 0.32% of 320,000 active; AID 2435, 2010;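 active = activation above the mean of all tested compounds plus 3 SD, cutoff set per screening run, cut at about 20% in these data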;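 also: peak over basal fluorescence ratio from a 100 s FLIPR kinetic read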
Target sequence (P30559 whole entry, looked up): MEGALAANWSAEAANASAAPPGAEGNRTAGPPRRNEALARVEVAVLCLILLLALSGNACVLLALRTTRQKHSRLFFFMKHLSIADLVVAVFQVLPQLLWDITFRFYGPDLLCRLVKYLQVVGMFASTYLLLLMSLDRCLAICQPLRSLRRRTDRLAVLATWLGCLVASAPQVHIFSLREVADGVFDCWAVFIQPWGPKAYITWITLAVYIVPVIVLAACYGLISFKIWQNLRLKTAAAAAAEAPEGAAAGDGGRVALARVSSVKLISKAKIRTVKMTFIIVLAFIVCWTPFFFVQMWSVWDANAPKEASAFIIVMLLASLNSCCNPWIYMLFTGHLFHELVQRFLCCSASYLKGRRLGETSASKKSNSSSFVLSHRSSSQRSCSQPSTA
OXTR potentiate = human OXTR potentiators, primary screen, fluorescence, CHO-OTR cells, Fluo-8 calcium. Oxytocin receptor (Homo sapiens), P30559. Fluo-8 calcium fluorescence, potentiator mode; 0% = oxytocin EC15, 100% = EC100. activation, % at 3 µM. 0.061% of 320,000 active. AID 2445, 2010;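 active = activation above that plate's cutoff, the mean activation of tested compounds plus 3 SD, cut at about 6.6% in these data, passing the limit was not always enough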;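 also: 100% uses oxytocin at 75 nM as the full agonist control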
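System: human OTR in CHO cells; Also added: sub-maximal oxytocin, roughly EC15; Timing: compound 6 min at room temperature before oxytocin, 100 s read; Technique: Fluo-8 intracellular calcium fluorescence, ex 470-495, em 515-575 nm; Controls: oxytocin EC15 low and EC100 high; Replication: singlicate.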
TRPML3 agonist = human TRPML3 channel agonists, primary screen, cell-based, HEK293 TRPML3-YFP, Fluo-8 calcium fluorescence, 3 µM | Mucolipin-3 (Homo sapiens), Q8TDD5 | 100% = the carbachol control signal | activation, % at 3 µM | 0.29% of 220,000 active | AID 1448, 2008;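 active = activation above its plate's cutoff, the mean activation of the plate's test wells plus 3 SD, cut at about 12% in these data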;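 also: 0% = DMSO only wells and 100% = carbachol wells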
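Material: TRPML3-YFP stable HEK293 cells | Dosing: One concentration, 3 µM nominal, 0.3% DMSO | Timing: 125 s total fluorescence read per well | Technique: Fluo-8 calcium dye fluorescence, ex 470-495, em 515-575 nm | Measure: Percent activation from peak-to-basal fluorescence ratio, scaled between DMSO and carbachol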
zfTRPN1 agonist = zebrafish TRPN1 channel agonists, primary screen, cell-based, HEK293, calcium fluorescence | transient receptor potential cation channel N1 (TRPN1/NompC), Danio rerio | HEK293 zebrafish TRPN1-YFP, Fluo-8 calcium fluorescence; 100% = response to 87 µM carbachol | activation, % at 3 µM | 0.18% of 220,000 active | AID 1424, 2008;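 active = activation above its plate's cutoff, the mean activation of test wells on that plate plus 3 SD, cut at about 19% in these data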;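 also: 0% = DMSO alone and 100% = 87 µM carbachol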
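Control set: carbachol 87 µM as high control, DMSO as low control; system: HEK293 stable line with zebrafish TRPN1-YFP; read-out: % activation versus carbachol response; detection: intracellular calcium fluorescence with Fluo-8; doses: single test compound dose, 3 µM nominal, 0.3% DMSO; schedule: dye 1 h 37 °C plus 30 min RT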
V1R ag counter = agonists of human V1a receptor, primary screen, counter-screen for OXTR agonist project, fluorescence, CHO-V1R cells; Fluo-8 calcium fluorescence, agonist mode; 0% DMSO, 100% 3 nM vasopressin; Vasopressin V1a receptor (Homo sapiens), P37288; activation, % at 3 µM; 0.25% of 320,000 active;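 active = activation above the mean activation of all tested compounds plus 3 SD, per screening run, cut at about 20% in these data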;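 also: signal is peak over basal fluorescence ratio across a 100 second FLIPR read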
Target sequence (P37288 whole entry, looked up): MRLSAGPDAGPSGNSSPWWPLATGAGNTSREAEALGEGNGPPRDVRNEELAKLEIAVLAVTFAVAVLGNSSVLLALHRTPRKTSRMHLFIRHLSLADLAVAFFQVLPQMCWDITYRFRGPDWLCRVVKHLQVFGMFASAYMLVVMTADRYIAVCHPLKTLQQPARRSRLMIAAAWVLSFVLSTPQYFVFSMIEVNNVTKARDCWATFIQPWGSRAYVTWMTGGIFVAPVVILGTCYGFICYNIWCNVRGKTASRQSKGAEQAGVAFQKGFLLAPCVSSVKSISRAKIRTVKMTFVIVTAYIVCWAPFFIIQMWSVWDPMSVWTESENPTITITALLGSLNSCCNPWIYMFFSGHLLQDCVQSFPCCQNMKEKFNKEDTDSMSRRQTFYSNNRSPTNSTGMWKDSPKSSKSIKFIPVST
TRPN1 ag 2 = zebrafish TRPN1 channel agonists, counter-screen for TRPML3 agonist project, cell-based, HEK293 TRPN1-YFP, Fluo-8 calcium. shares compounds with TRPML3 agonist. Fluo-8 calcium fluorescence; scaled: carbachol wells 100%, DMSO wells 0%. activation, % at 3 µM. 10% of 310 active. AID 1525, 2009;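 active = mean activation over replicates above a set limit taken from the earlier TRPN1 channel primary screen, cut at about 19% in these data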;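 also: 100% = carbachol and 0% = 0.3% DMSO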
TRPML3 ag conf = human TRPML3 channel agonists, confirmation, cell-based, HEK293 TRPML3-YFP, Fluo-8 calcium, triplicate. shares compounds with TRPML3 agonist. Fluo-8 calcium fluorescence; 100% set by carbachol, 0% by DMSO. activation, % at 3 µM. 80% of 310 active. AID 1526, 2009;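 active = activation above a set limit derived from the earlier primary screen, cut at about 12% in these data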
* hit, by the source's call; / = no result shown.

SMILES | OXTR agonist | OXTR potentiate | TRPML3 agonist | zfTRPN1 agonist | V1R ag counter | TRPN1 ag 2 | TRPML3 ag conf
Cc1ccc(S(=O)(=O)c2c(C)nn(C(C)(C)C)c2OC(=O)C2CCCC2)cc1 | 1.1 | -12.2 | 32.1* | 2.3 | 0.8 | 2.1 | 23.9*
CCc1cc2cccc(C)c2nc1SCC(=O)Nc1nonc1C | 0.2 | 2.8 | -1.4 | -1.1 | -0.4 | / | /
O=[N+]([O-])/C=C\c1ccc(N2CCCC2)c(F)c1 | / | / | 12.9* | 11.5 | / | 27.3* | 22.9*
O=C(C1Cc2ccccc2CN1S(=O)(=O)c1ccc(F)cc1)N1CCCCCC1 (stereo not given) | -1.2 | 1.2 | 39.9* | 0.4 | -1.5 | -0.4 | 40.6*
COc1ccc(-c2csc(NC(=O)c3ccccc3NS(=O)(=O)c3ccc(F)c(F)c3)n2)cc1 | 15.1 | -9.1 | 13.0* | 16.9 | 10.4 | 27.1* | 17.0*
CCOC(=O)C1=NN(C(=O)c2ccc(OC)cc2)C(O)(c2ccc(Cl)cc2)C1 (stereo not given) | 10.2 | -10.2 | -0.5 | -0.3 | 6.3 | / | /
COC(=O)c1cnc(N2CCCN(S(=O)(=O)c3ccccc3)CC2)nc1C(F)(F)F | -3.0 | -12.7 | 13.5* | 0.5 | -0.3 | 0.8 | 13.2*
CCOC(=O)c1ccc2c(c1)nc(C1CCN(S(=O)(=O)c3cccs3)CC1)n2CC | 12.9 | -6.3 | 4.3 | 4.7 | 12.6 | / | /
COc1cccc(NC(=O)Cn2nnc(C(=O)Nc3ccccc3)c2N)c1 | -0.3 | -16.4 | -0.4 | -0.6 | -1.0 | / | /
CN(C)CCCN1C(=O)c2cccc3c(Br)ccc(c23)C1=O | -0.3 | 1.6 | 1.2 | -0.3 | 1.0 | / | /
O=C(/C=C/c1cccc(O)c1)c1cccnc1 | 1.1 | -1.6 | 3.6 | 1.0 | 0.9 | / | /
Cc1cc(NC(=O)COC(=O)[C@@H](NS(=O)(=O)c2ccccc2)C(C)C)no1 | 0.2 | 0.1 | 0.2 | 0.6 | 2.8 | / | /
COc1ccc(CNC(=O)CCc2c(C)nc3cc(-c4ccccc4OC)nn3c2C)cc1 | -2.4 | -10.5 | 0.6 | 0.1 | -1.1 | / | /
CC(=O)c1ccc(NC(=S)NC(C)c2ccc(Cl)cc2Cl)cc1 (stereo not given) | 24.9* | -13.4 | 13.6* | 16.1 | 23.8* | 16.7 | 9.4
CCOc1ccc(/C=C(/NC(=O)c2ccccc2Cl)C(=O)O)cc1 | 0.3 | -5.9 | 0.8 | 2.2 | -0.7 | / | /
COc1ccc(N2C(=O)C(F)(F)C2c2ccccc2F)cc1 (stereo not given) | / | / | 21.4* | -2.8 | / | -2.1 | 33.7*
CN(c1ccccc1)S(=O)(=O)c1cc(Cl)ccc1Cl | -0.9 | 0.4 | 48.8* | -2.0 | -1.6 | -3.2 | 66.6*
CCOc1ccc(NC(=O)c2ccccc2NS(=O)(=O)c2ccc(F)cc2)c([N+](=O)[O-])c1 | 7.1 | -11.9 | 15.4* | 0.8 | 7.0 | 9.5 | 34.1*
CC1=C(C)/C(=N\OS(=O)(=O)c2ccc(C)cc2)C=CC1=O | 9.2 | -10.3 | 13.9* | 8.0 | 1.9 | 8.9 | 14.3*
Cc1ccccc1S(=O)(=O)c1c(C)cc(C)n(C(C)C)c1=O | -1.8 | 4.5 | 30.4* | -1.9 | -2.6 | -3.3 | 34.5*
COc1ccc(C(C(=O)NC2CCCC2)N(Cc2ccccc2)C(=O)c2nsc(Cl)c2Cl)cc1 (stereo not given) | -0.2 | -8.4 | 17.0* | -1.5 | 1.7 | -0.3 | 24.5*
CCCSc1nc(C)cc(C)c1S(=O)(=O)c1ccccc1C | -1.4 | -17.2 | 4.2 | -0.9 | 0.8 | / | /
Cc1cc(C)c(S(=O)(=O)Nc2ccccc2-c2ccccc2)c(C)c1 | -1.5 | -7.7 | 13.2* | -0.5 | -1.0 | -0.3 | 44.6*
CN(c1ccccc1)S(=O)(=O)c1cccc(Cl)c1Cl | -0.5 | -3.2 | 52.6* | -1.7 | -1.4 | -3.6 | 40.5*
COc1ccc(-n2c(Cc3cccn3C)nnc2SCC(=O)N2CCOCC2)cc1 | 0.6 | 3.4 | 0.3 | 0.1 | 0.0 | / | /
SMILES | OXTR agonist | OXTR potentiate | TRPML3 agonist | zfTRPN1 agonist | V1R ag counter | TRPN1 ag 2 | TRPML3 ag conf
CC1CCCCC1NC(=O)CN1C(=O)CSc2cc(S(=O)(=O)N3CCCCCC3)ccc21 (stereo not given) | -3.2 | -10.3 | 32.6* | -1.1 | -1.8 | -1.4 | 7.9
O=C(COc1ccccc1C(=O)O)Nc1nc2ccc([N+](=O)[O-])cc2s1 | 14.8 | -29.8 | 14.2* | 17.4 | 9.8 | 21.9* | 7.5
O=C(Nc1ccc(N2CCCC2)c(Cl)c1)c1ccco1 | -1.9 | -2.5 | -0.2 | -0.6 | -0.5 | / | /
COc1ccccc1NS(=O)(=O)c1cc(C(=O)NCCC(C)C)ccc1F | -0.2 | -6.2 | 16.6* | 8.8 | 1.0 | 22.4* | 35.1*
COc1ccc(N2C(=O)C(F)(F)C2c2cccc(F)c2)cc1 (stereo not given) | -2.0 | -12.0 | 3.2 | -1.3 | 0.9 | / | /
COc1cccc(OC)c1C(=O)Nn1c(C2CCC2)nc2ccccc2c1=O | -1.9 | 4.4 | 0.4 | 0.7 | -0.6 | / | /
Cn1ncc(Cl)c1C(=O)N/N=C/c1cccc(OC2CSC2)c1 | 0.3 | -5.9 | -0.5 | 1.3 | 2.2 | / | /
Cc1ccc(NC(=O)CN(C)C(=O)Cn2ccsc2=N)cc1 | 0.3 | -0.1 | 1.2 | 1.4 | 0.9 | / | /
Cc1ccc([C@@H]2C3COCC=C3C(C#N)=C(N)C2(C#N)C#N)o1 (stereo not given in full) | 3.1 | -4.4 | 0.8 | 1.2 | 1.4 | / | /
CCOC(=O)c1cccc(NC2c3ccccc3C(=O)N2Cc2ccco2)c1 (stereo not given) | -1.7 | -4.1 | -1.8 | -2.8 | 0.5 | / | /
O=C1CN(C(=O)CN2CCCC2)C(c2ccccc2)c2cc(Br)ccc2N1 (stereo not given) | 0.5 | -6.1 | 0.7 | 0.6 | 1.3 | / | /
Cc1cccc(N(CC(=O)Nc2c(C)n(C)n(-c3ccccc3)c2=O)S(C)(=O)=O)c1 | 0.9 | -3.2 | 0.2 | -1.7 | 0.4 | / | /
COc1cc(C(=O)NCC2(N3CCCCC3)CCCCC2)ccc1OCC(=O)N1CCOCC1 | 1.9 | -5.0 | -0.6 | 0.5 | -0.4 | / | /
CCNC(=S)N(Cc1cccs1)Cc1cc2cc(OCC)ccc2[nH]c1=O | -1.4 | -14.5 | 16.8* | 0.5 | 0.0 | -1.2 | 16.4*
Cc1cc(C)c(C2=NOC3C4CCC(C4)C23)c(C)c1 (stereo not given) | -2.5 | -1.5 | 24.2* | -0.7 | -0.9 | -1.6 | 104.1*
